Source: ChEMBL document CHEMBL4052603, “Branimycins B and C, Antibiotics Produced by the Abyssal Actinobacterium Pseudonocardia carboxydivorans M-227” (2017)
In brackets after ≈: the same amount, converted by molar mass.

Assays:
Type in all cases: functional
Bacteroides fragilis [1] = experiment: Antibacterial activity against Bacteroides fragilis 61592 by CLSI method
Staphylococcus aureus [2] = experiment: Antibacterial activity against Staphylococcus aureus ATCC 6538P by CLSI method
Summary of the method: (§1)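 CLSI susceptibility testing on Mueller-Hinton agar; clinical isolates came from patients with infections.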

Klebsiella pneumoniae = experiment: Antibacterial activity against Klebsiella pneumoniae ATCC 700603 by CLSI method
Staphylococcus aureus [3] = experiment: Antibacterial activity against Staphylococcus aureus ATCC 43300 by CLSI method
Streptococcus pneumoniae = experiment: Antibacterial activity against Streptococcus pneumoniae 64412 by CLSI method
Summary of the method: (§2)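 CLSI procedure on Mueller-Hinton agar, supplemented per CLSI conditions for S. pneumoniae, S. pyogenes and N. meningitidis.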

Acinetobacter baumannii = experiment: Antibacterial activity against Acinetobacter baumannii MB5973 after 20 hrs by spectrophotometric method; conditions: MB5973, 20 h
Enterococcus faecalis [4] = experiment: Antibacterial activity against Enterococcus faecalis ATCC 29212 by CLSI method; summary of the method: as §1
Enterococcus faecalis [5] = experiment: Antibacterial activity against Enterococcus faecalis ATCC 51299 by CLSI method; summary of the method: as §1
Escherichia coli [6] = experiment: Antibacterial activity against Escherichia coli MB2884 after 20 hrs by spectrophotometric method; conditions: MB2884, 20 h
Streptococcus pyogenes = experiment: Antibacterial activity against Streptococcus pyogenes 81293 by CLSI method; summary of the method: as §2
Bacteroides fragilis [7] = experiment: Antibacterial activity against Bacteroides fragilis ATCC 25285 by CLSI method
Staphylococcus aureus [8] = experiment: Antibacterial activity against methicillin-sensitive Staphylococcus aureus MB2865 by CLSI method
Summary of the method: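 MSSA MB2865 tested with diluted inoculum mixed with medium (LB or BHI) plus compound dilution. Twofold serial dilutions from 160 to 0.31 μg/mL, in triplicate. Penicillin G (0.312 to 0.039 μg/mL) was the positive control and amphotericin B (16 to 0.25 μg/mL) the negative control.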

Staphylococcus aureus [9] = experiment: Antibacterial activity against methicillin-resistant Staphylococcus aureus MB5393 by CLSI method
Summary of the method: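 Broth microdilution: 90 μL diluted inoculum plus 8.4 μL medium (LB or BHI) and 1.6 μL compound dilution. Compounds tested as 2-fold serial dilutions from 160 to 0.31 μg/mL, in triplicate. Vancomycin (32 to 4 μg/mL) served as positive control and amphotericin B (16 to 0.25 μg/mL) as negative control.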

[10] = test system: Mycobacterium tuberculosis; experiment: Antibacterial activity against Mycobacterium tuberculosis MDR-2 by CLSI method
Summary of the method: (§3)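 Agar proportion method for slowly growing mycobacteria on Middlebrook 7H10 agar supplemented with 10% OADC and 0.5% glycerol.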

Enterococcus faecalis [11] = experiment: Antibacterial activity against Enterococcus faecalis 10544 by CLSI method; summary of the method: as §1
[12] = test system: Mycobacterium tuberculosis; experiment: Antibacterial activity against Mycobacterium tuberculosis MDR-1 by CLSI method; summary of the method: as §3
Clostridium perfringens = experiment: Antibacterial activity against Clostridium perfringens 103281 by CLSI method
Micrococcus luteus = experiment: Antibacterial activity against Micrococcus luteus ATCC 14452 by CLSI method; summary of the method: as §1
Staphylococcus aureus [13] = experiment: Antibacterial activity against Staphylococcus aureus ATCC 25923 by CLSI method; summary of the method: as §1
Pseudomonas aeruginosa = experiment: Antibacterial activity against Pseudomonas aeruginosa PAO1 after 20 hrs by spectrophotometric method; conditions: PAO1, 20 h
Enterococcus faecium = experiment: Antibacterial activity against Enterococcus faecium 10701 by CLSI method; summary of the method: as §1
Haemophilus influenzae [14] = experiment: Antibacterial activity against Haemophilus influenzae ATCC 49247 by CLSI method
Neisseria meningitidis = experiment: Antibacterial activity against Neisseria meningitidis 71327 by CLSI method; summary of the method: as §2
Staphylococcus aureus [15] = experiment: Antibacterial activity against Staphylococcus aureus 11497 by CLSI method; summary of the method: as §1
[16] = test system: Corynebacterium urealyticum; experiment: Antibacterial activity against Corynebacterium urealyticum 1492 by CLSI method
Summary of the method: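 CLSI procedure on trypticasein soy agar with 5% sheep blood.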

[17] = test system: Mycobacterium tuberculosis; experiment: Antibacterial activity against Mycobacterium tuberculosis H37Rv by CLSI method; summary of the method: as §3
Escherichia coli [18] = experiment: Antibacterial activity against Escherichia coli ESS by CLSI method; summary of the method: as §1
Haemophilus influenzae [19] = experiment: Antibacterial activity against Haemophilus influenzae 10996 by CLSI method; summary of the method: as §1

In the case of `COC[C@H]1[C@@H](O)[C@@H]2O[C@@]34/C(C)=C/[C@@H](C)[C@@H]([C@H](O)CO)OC(=O)[C@H](COC)[C@H]3C=C[C@@H]2[C@H]4[C@@H]1O`, the MIC (Bacteroides fragilis [1]) is reported as greater than 128 µg/mL, the MIC (Staphylococcus aureus [2]) is reported as 32 µg/mL (≈ 68.3 µM) and the MIC (Klebsiella pneumoniae) is reported as greater than 80 µg/mL. For the same molecule, the MIC (Staphylococcus aureus [3]) was greater than 64 µg/mL, the MIC (Streptococcus pneumoniae) was greater than 128 µg/mL and the MIC (Acinetobacter baumannii) was greater than 80 µg/mL. For the same molecule, the MIC (Enterococcus faecalis [4]) was greater than 64 µg/mL, the MIC (Enterococcus faecalis [5]) was greater than 64 µg/mL and the MIC (Escherichia coli [6]) was greater than 80 µg/mL. The MIC (Streptococcus pyogenes) was greater than 128 µg/mL, the MIC (Bacteroides fragilis [7]) was 128 µg/mL (≈ 273 µM) and the MIC (Staphylococcus aureus [8]) was 80 µg/mL (≈ 171 µM). For the same molecule, the MIC (Staphylococcus aureus [9]) was 20 to 40 µg/mL (≈ 42.7 to 85.4 µM), the MIC [10] was greater than 32 µg/mL and the MIC (Enterococcus faecalis [11]) was 64 µg/mL (≈ 137 µM). It also gave an MIC [12] greater than 32 µg/mL, an MIC (Clostridium perfringens) of 16 µg/mL (≈ 34.1 µM) and an MIC (Micrococcus luteus) of 16 µg/mL (≈ 34.1 µM). The MIC (Staphylococcus aureus [13]) was 64 µg/mL (≈ 137 µM), the MIC (Pseudomonas aeruginosa) was greater than 80 µg/mL and the MIC (Enterococcus faecium) was greater than 64 µg/mL. It also gave an MIC (Haemophilus influenzae [14]) greater than 64 µg/mL, an MIC (Neisseria meningitidis) of 64 µg/mL (≈ 137 µM) and an MIC (Staphylococcus aureus [15]) greater than 64 µg/mL. For the same molecule, the MIC [16] was 16 µg/mL (≈ 34.1 µM), the MIC [17] was greater than 32 µg/mL and the MIC (Escherichia coli [18]) was 128 µg/mL (≈ 273 µM). The MIC (Haemophilus influenzae [19]) was greater than 64 µg/mL.

Molecule `COC[C@H]1C(=O)O[C@H]([C@H](O)CO)[C@H](C)/C=C(\C)[C@@]23O[C@H]4[C@H](O)[C@H](C)[C@@H](O)[C@@H]2[C@H]4C=C[C@H]13` has an MIC (Bacteroides fragilis [1]) of 128 µg/mL (≈ 292 µM), an MIC (Staphylococcus aureus [2]) greater than 128 µg/mL and an MIC (Klebsiella pneumoniae) greater than 80 µg/mL. For the same molecule, the MIC (Staphylococcus aureus [3]) was greater than 64 µg/mL, the MIC (Streptococcus pneumoniae) was greater than 128 µg/mL and the MIC (Acinetobacter baumannii) was greater than 80 µg/mL. It also gave an MIC (Enterococcus faecalis [4]) greater than 64 µg/mL, an MIC (Enterococcus faecalis [5]) greater than 64 µg/mL and an MIC (Escherichia coli [6]) greater than 80 µg/mL. The MIC (Streptococcus pyogenes) was greater than 128 µg/mL, the MIC (Bacteroides fragilis [7]) was 32 µg/mL (≈ 73 µM) and the MIC (Staphylococcus aureus [8]) was greater than 160 µg/mL. For the same molecule, the MIC (Staphylococcus aureus [9]) was greater than 160 µg/mL, the MIC [10] was greater than 32 µg/mL and the MIC (Enterococcus faecalis [11]) was greater than 64 µg/mL. The MIC [12] was greater than 32 µg/mL, the MIC (Clostridium perfringens) was 32 µg/mL (≈ 73 µM) and the MIC (Micrococcus luteus) was 1 µg/mL (≈ 2.28 µM). It also gave an MIC (Staphylococcus aureus [13]) greater than 64 µg/mL, an MIC (Pseudomonas aeruginosa) greater than 80 µg/mL and an MIC (Enterococcus faecium) greater than 64 µg/mL. It also gave an MIC (Haemophilus influenzae [14]) of 32 µg/mL (≈ 73 µM), an MIC (Neisseria meningitidis) of 32 µg/mL (≈ 73 µM) and an MIC (Staphylococcus aureus [15]) greater than 64 µg/mL. The MIC [16] was 8 µg/mL (≈ 18.2 µM), the MIC [17] was greater than 32 µg/mL and the MIC (Escherichia coli [18]) was 64 µg/mL (≈ 146 µM). The MIC (Haemophilus influenzae [19]) was greater than 64 µg/mL.
